In ChEMBL document CHEMBL4373672, “A small molecule drug conjugate (SMDC) of DUPA and a duocarmycin built on the solid phase” (Medchemcomm, 2019):

Assays:
[1] = tested on: DNA; assay: DNA alkylating activity in human LNCAP cells exhibiting increased cathepsin B activity and overexpressing GCPII assessed as reduction in cell viability incubated for 72 hrs by MTS assay; assay type: functional, cell-based
How it was run: (§1)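 Cell lines from ECACC, grown in supplier-recommended media with 10% foetal calf serum and 2 mM L-glutamine, kept at 1-9 x 10^5 cells/mL, 37 °C, 5% CO2. Seeded at 3 x 10^4 cells/100 μL and exposed in triplicate to compound at 100 μM down to 0.00001 μM (10-fold steps) for 72 h; final DMSO 1%. Stocks in DMSO made fresh each day. Doxorubicin hydrochloride (10 μM) served as the 100% inhibition value. MTS reagent added for 3 h, absorbance read at 490 nm. Three independent runs on different passages; IC50 from curve fit.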

[2] = tested on: DNA; assay: DNA alkylating activity in GCPII negative human PC3 cells exhibiting increased cathepsin B activity assessed as reduction in cell viability incubated for 72 hrs by MTS assay; assay type: functional; settings: PC-3, 72 h; how it was run: as §1
[3] = tested on: DNA; assay: DNA alkylating activity in human NCI-H292 cells exhibiting increased cathepsin B activity and overexpressing GCPII assessed as reduction in cell viability incubated for 72 hrs by MTS assay; assay type: functional, cell-based; settings: NCI-H292, 72 h; how it was run: as §1
[4] = tested on: DNA; assay: DNA alkylating activity in human A549 cells exhibiting increased cathepsin B activity and overexpressing GCPII assessed as reduction in cell viability incubated for 72 hrs by MTS assay; assay type: functional, cell-based; settings: A549, 72 h; how it was run: as §1
[5] = tested on: DNA; assay: DNA alkylating activity in human MCF7 cells exhibiting increased cathepsin B activity and overexpressing GCPII assessed as reduction in cell viability incubated for 72 hrs by MTS assay; assay type: functional, cell-based; settings: MCF7, 72 h; how it was run: as §1
[6] = tested on: DNA; assay: DNA alkylating activity in human SKBR3 cells exhibiting increased cathepsin B activity and reduced GCPII expression assessed as reduction in cell viability incubated for 72 hrs by MTS assay; assay type: functional, cell-based; settings: SK-BR-3, 72 h; how it was run: as §1
[7] = tested on: DNA; assay: DNA alkylating activity in human SK-MEL-28 cells exhibiting increased cathepsin B activity and overexpressing GCPII assessed as reduction in cell viability incubated for 72 hrs by MTS assay; assay type: functional, cell-based; settings: SK-MEL-28, 72 h; how it was run: as §1
[8] = tested on: DNA; assay: DNA alkylating activity in human GCPII negative 16HBE14o cells deficient of cathepsin B activity assessed as reduction in cell viability incubated for 72 hrs by MTS assay; assay type: functional; how it was run: as §1
[9] = tested on: DNA; assay: DNA alkylating activity in GCPII negative human PC3 cells exhibiting increased cathepsin B activity assessed as reduction in cell viability incubated with GCPII binder 2-PMPA for 1 hr followed by incubation with compound for 48 hrs by MTS assay; assay type: functional; settings: PC-3
How it was run: (§2)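 Pre-treatment of cells (3 x 10^4/100 μL) with 10 μM 2-PMPA for 1 h. Compound in DMSO was then added in triplicate at 100 μM to 0.0001 μM (10-fold steps), 48 h at 37 °C, 5% CO2; final DMSO 1%. Doxorubicin hydrochloride defined 100% inhibition. MTS reagent for 3 h, absorbance at 490 nm. Three independent runs on different passages.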

[10] = tested on: DNA; assay: DNA alkylating activity in human LNCAP cells exhibiting increased cathepsin B activity and overexpressing GCPII assessed as reduction in cell viability incubated with GCPII binder 2-PMPA for 1 hr followed by incubation with compound for 48 hrs by MTS assay; assay type: functional, cell-based; how it was run: as §2

**Q.** For `NC(=O)c1cc2c3c(cc(O)c2[nH]1)N(C(=O)c1ccc(N)cc1)CC3CCl` (stereo not given), which IC50 [1] is on record?
**A.** 15.7 nM

**Q.** What about the IC50 [2] of the same compound?
**A.** 4.7 nM

**Q.** What about the IC50 [3] of the same compound?
**A.** 7.3 nM

**Q.** And the IC50 [4]?
**A.** 36.6 nM

**Q.** And the IC50 [5]?
**A.** 181 nM

**Q.** And the IC50 [6]?
**A.** 2.3 nM

**Q.** And the IC50 [7]?
**A.** 22.5 nM

**Q.** And the IC50 [8]?
**A.** 85.4 nM

**Q.** What about the IC50 [9] of the same compound?
**A.** 6.1 nM

**Q.** And the IC50 [10]?
**A.** 25.5 nM
